Laboratory results reported in article PMC12046972 (ChemMedChem, 2025).

How the values were obtained:
microglial cell lines = details: a number of microglial cell lines; cited from earlier work
solubility in DMSO = details: in words
mice = details: treatment of mice; cited from earlier work
SHIP1 [1] = biological target: T1, SHIP1 (Homo sapiens, UniProt Q92835); assay: malachite green assay for phosphatase activity, SHIP1; format: biochemical; details: described in words; for selectivity between SHIP1 and SHIP2: malachite green assay at 1 mM; for Inhibition of SHIP1: malachite green assay, compounds evaluated at 1 mM
T1 sequence (Q92835 1-1189): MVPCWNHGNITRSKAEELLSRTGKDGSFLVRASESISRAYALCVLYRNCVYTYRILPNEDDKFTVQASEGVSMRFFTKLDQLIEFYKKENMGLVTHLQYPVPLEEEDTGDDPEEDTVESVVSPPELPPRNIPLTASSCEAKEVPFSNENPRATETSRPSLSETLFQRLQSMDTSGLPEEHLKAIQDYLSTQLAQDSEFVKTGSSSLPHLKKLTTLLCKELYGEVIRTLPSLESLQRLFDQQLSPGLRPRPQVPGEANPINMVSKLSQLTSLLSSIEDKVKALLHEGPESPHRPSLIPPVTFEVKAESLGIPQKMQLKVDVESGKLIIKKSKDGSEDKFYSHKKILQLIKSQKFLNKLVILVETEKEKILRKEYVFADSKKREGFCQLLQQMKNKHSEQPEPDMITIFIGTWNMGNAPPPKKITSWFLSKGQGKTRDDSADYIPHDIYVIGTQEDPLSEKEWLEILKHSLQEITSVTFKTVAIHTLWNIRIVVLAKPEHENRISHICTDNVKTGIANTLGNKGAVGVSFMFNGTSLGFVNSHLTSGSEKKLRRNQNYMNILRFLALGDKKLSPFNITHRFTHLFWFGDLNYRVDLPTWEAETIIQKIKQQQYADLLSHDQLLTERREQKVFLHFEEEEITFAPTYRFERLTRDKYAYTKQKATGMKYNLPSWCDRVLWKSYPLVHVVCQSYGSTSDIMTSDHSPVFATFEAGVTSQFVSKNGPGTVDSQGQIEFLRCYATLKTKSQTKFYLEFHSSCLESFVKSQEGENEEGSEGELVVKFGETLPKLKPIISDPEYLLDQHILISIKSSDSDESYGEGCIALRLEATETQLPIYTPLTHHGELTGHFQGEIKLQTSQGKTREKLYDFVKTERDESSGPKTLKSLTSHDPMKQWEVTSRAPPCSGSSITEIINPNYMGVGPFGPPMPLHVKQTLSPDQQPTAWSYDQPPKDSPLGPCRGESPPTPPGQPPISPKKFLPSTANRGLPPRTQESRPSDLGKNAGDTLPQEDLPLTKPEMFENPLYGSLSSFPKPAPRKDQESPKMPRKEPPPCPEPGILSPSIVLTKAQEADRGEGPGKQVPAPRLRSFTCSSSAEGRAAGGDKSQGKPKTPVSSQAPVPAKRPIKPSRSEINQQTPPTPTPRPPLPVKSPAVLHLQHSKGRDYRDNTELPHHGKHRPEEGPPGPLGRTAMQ
How it was run: (§1)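 Phosphate released from C8-PI(3,4,5)P3 (short-chain substrate used to avoid micelles) measured by malachite green colorimetric readout. Reactions contained only SHIP enzyme, buffer and substrate, with no surfactant. Test compounds were tested at 1 mM from DMSO/buffer mixtures. Values are means of at least 3 measurements, with standard deviation.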

SHIP1 [2] = biological target: T1, SHIP1; details: read-out: IC50 for SHIP1; cited from earlier work
SHIP1 [3] = biological target: T1, SHIP1; assay: fluorescence polarization; format: biochemical; details: general statement in the docking discussion
SHIP2 [4] = biological target: T2, SHIP2 (Homo sapiens, UniProt O15357); assay: malachite green assay for phosphatase activity, SHIP2; format: biochemical; details: compounds evaluated at 1 mM, described in words
T2 sequence (O15357 1-1258): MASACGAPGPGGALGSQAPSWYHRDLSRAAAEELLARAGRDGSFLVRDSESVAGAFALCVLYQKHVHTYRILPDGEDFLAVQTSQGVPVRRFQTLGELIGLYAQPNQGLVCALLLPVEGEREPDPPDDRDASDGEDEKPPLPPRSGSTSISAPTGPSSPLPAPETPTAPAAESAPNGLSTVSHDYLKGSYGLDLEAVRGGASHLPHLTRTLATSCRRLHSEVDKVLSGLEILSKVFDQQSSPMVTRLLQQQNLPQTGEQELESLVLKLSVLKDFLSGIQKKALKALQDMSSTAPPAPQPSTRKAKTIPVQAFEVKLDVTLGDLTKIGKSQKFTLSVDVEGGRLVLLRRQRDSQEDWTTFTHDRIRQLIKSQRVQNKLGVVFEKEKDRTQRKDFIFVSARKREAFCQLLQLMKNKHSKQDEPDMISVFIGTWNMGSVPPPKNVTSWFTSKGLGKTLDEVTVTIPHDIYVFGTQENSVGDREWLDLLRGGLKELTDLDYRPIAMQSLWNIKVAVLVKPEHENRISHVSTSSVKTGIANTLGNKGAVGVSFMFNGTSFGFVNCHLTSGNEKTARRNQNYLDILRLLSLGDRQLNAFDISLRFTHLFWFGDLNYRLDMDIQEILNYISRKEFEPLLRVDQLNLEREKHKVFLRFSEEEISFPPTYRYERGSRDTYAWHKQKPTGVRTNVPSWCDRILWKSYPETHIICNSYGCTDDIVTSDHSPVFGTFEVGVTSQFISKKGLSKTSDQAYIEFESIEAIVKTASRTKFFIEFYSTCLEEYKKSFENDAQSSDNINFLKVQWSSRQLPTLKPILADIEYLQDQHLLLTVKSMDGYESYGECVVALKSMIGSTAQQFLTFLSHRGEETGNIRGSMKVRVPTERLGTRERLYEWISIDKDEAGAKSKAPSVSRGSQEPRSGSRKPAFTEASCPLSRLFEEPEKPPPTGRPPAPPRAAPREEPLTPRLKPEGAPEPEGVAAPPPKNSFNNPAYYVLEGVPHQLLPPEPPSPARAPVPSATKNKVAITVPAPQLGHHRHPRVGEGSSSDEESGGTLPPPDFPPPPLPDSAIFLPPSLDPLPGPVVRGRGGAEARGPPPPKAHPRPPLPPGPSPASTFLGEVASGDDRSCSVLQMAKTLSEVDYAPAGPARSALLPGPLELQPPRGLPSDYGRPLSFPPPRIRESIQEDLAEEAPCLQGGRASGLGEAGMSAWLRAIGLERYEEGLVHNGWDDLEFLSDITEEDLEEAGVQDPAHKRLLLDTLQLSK
How it was run: as §1

SHIP2 [5] = biological target: T2, SHIP2; details: ref 19a; cited from earlier work
solubility in water = format: physicochemical; details: in words

CC(C)CCC[C@@H](C)[C@H]1CC[C@H]2[C@@H]3CCC4C[C@H](N)CC[C@]4(C)[C@H]3CC[C@]12C.Cl (stereo partly drawn) [Compound 1, 3α-Aminocholestane Hydrochloride]
microglial phagocytosis of dead neurons (microglial cell lines): much less effective | solubility in DMSO (solubility in DMSO): insoluble in DMSO | solubility in DMSO (solubility in DMSO; listed as 3AC): nearly insoluble in DMSO | in vivo bioactivity (mice): in vivo bioactivity comparable to genetic phenotypes observed in SHIP knockout mice | selectivity between SHIP1 and SHIP2 (SHIP1 [1]): more selectivity for SHIP1 | Inhibition of SHIP1 (SHIP1 [1]): significant activity | IC50 (SHIP1 [2]): ~10 µM | selectivity between the two SHIP paralogs (SHIP1 [3]): some selectivity for SHIP1 | Inhibition of SHIP2 (SHIP2 [4]): significant activity | selective for SHIP1 over SHIP2 (SHIP2 [5]): at least 4 fold

CC(C)CCCC(C)C1CCC2C3CCC4CC(N)CCC4(C)C3CCC12C.Cl (stereo not shown) [Compound 11]
Inhibition of SHIP1 (SHIP1 [1]): significant activity | Inhibition of SHIP2 (SHIP2 [4]): significant activity

CC(C)CCC[C@@H](C)[C@H]1CC[C@H]2[C@@H]3CC[C@H]4C[C@H](NS(C)(=O)=O)CC[C@]4(C)[C@H]3CC[C@]12C [Compound 12]
Inhibition of SHIP1 (SHIP1 [1]): inactive | Inhibition of SHIP2 (SHIP2 [4]): inactive

CC(=O)NC1CCC2(C)C(CCC3C2CCC2(C)C(C(C)CCCC(C)C)CCC32)C1 (stereo not shown) [Compound 13]
Inhibition of SHIP1 (SHIP1 [1]): inactive | Inhibition of SHIP2 (SHIP2 [4]): inactive

CC(C)CCC[C@@H](C)[C@H]1CC[C@H]2[C@@H]3CC[C@H]4C[C@H](N(C)C)CC[C@]4(C)[C@H]3CC[C@]12C [Compound 15]
selectivity between SHIP1 and SHIP2 (SHIP1 [1]): selective inhibition of SHIP1 | Inhibition of SHIP1 (SHIP1 [1]): active | Inhibition of SHIP2 (SHIP2 [4]): significantly less effect

CC(C)CCCC(C)C1CCC2C3CCC4CC(O)C(N)CC4(C)C3CCC12C (stereo not shown) [Compound 37]
Inhibition of SHIP1 (SHIP1 [1]): significant inhibition of SHIP1 | solubility in water (solubility in water): insoluble in water

CC(C)CCC[C@@H](C)[C@H]1CC[C@H]2[C@@H]3CC[C@H]4CC(N)C(N)C[C@]4(C)[C@H]3CC[C@]12C (stereo partly shown) [Compound 45]
solubility in water (solubility in water): insoluble in water

CC(C)CCC[C@@H](C)[C@H]1CC[C@H]2[C@@H]3CC[C@H]4C[C@@H](N)[C@H](N)C[C@]4(C)[C@H]3CC[C@]12C [Compound 47]
Inhibition of SHIP1 (SHIP1 [1]): least effective inhibitors | solubility in water (solubility in water): insoluble in water | Inhibition of SHIP2 (SHIP2 [4]): least effective inhibitors
